We go through 16 molecules from ChEMBL document CHEMBL1152227, “Structure-activity relationships of 1,4-dihydropyridines that act as enhancers of the vanilloid receptor 1 (TRPV1)” (Bioorg Med Chem, 2008).

Calls of active or inactive are those of the source. No cut-off for these calls is given here.

The target in test [1] is Transient receptor potential cation channel subfamily V member 1 (Rattus norvegicus) (UniProt O35433). Kind of test: Agonist activity at TRPV1 receptor in E15 rat primary dorsal root ganglion cells assessed as effect on 45Ca2+ influx by microplate liquid scintillation counter. Format: functional, tissue-based. The method, boiled down: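 DRGs from E15 rat embryos, enzymatically dissociated, grown 5–6 days at 35°C. Test compound given without capsaicin. 45Ca2+ uptake run 10 min at 20°C in Tris-buffered (pH 7.5) HBSS with 1 mM ascorbate, 10 µM CaCl2 and 0.8 mM MgCl2, with 0.5 µCi/well tracer. Cells were washed, lysed in RIPA and counted by scintillation.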
Sequence of Transient receptor potential cation channel subfamily V member 1 (Rattus norvegicus) (O35433 whole entry): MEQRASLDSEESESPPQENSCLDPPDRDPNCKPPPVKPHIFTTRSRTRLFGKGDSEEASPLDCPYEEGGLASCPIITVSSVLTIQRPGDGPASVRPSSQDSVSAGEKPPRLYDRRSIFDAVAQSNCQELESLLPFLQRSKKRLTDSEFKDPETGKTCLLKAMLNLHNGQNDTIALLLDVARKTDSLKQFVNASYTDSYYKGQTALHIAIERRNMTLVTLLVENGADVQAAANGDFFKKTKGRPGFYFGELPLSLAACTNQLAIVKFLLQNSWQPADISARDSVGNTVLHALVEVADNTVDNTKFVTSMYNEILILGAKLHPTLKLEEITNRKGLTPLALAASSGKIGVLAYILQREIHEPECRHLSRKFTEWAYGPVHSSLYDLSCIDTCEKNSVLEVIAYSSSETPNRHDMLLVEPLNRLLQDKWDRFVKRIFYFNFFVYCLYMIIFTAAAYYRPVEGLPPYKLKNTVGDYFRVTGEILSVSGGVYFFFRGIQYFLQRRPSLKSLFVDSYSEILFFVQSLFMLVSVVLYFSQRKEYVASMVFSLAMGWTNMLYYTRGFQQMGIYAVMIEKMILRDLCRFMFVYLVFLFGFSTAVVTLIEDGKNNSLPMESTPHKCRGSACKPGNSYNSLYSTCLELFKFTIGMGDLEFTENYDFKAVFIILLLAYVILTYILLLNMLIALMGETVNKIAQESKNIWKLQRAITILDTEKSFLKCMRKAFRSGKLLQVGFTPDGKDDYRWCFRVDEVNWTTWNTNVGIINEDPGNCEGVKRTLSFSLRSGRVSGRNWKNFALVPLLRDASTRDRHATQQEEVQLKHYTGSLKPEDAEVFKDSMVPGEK

Test [2] has as its target T1, Transient receptor potential cation channel subfamily V member 1 (Homo sapiens, UniProt Q8NER1). Kind of test: Agonist-enhancing activity in epsilon-epitope tagged TRPV1 receptor expressed in mouse NIH3T3 cells assessed as capsaicin-induced 45Ca2+ influx at 100 uM by microplate liquid scintillation counter relative to capsaicin alone. Format: functional, cell-based. In short, it runs like this: (§1)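 Stable ε-tagged TRPV1 NIH3T3 cells. Uptake with capsaicin 2 µM, 10 min at 20°C, 0.5 µCi/well 45Ca2+ in Tris-HBSS pH 7.5. Compound up to 100 µM, 2% DMSO, from 5 mM stocks, duplicate wells per concentration. Data normalized to capsaicin-only wells (100%). Variable-slope fit gave EC50 and ΔEmax; compounds too weak to fit were given ΔEmax at the top concentration.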

Test [3] addresses T1, Transient receptor potential cation channel subfamily V member 1. Kind of test: Agonist activity at epsilon-epitope tagged TRPV1 receptor expressed in mouse NIH3T3 cells assessed as effect on 45Ca2+ influx by microplate liquid scintillation counter. Format: functional, cell-based. The method, boiled down:
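NIH3T3 cells stably expressing ε-tagged TRPV1 were seeded the day before and grown at 35°C. Test compound given without capsaicin, top concentration 100 µM, 2% DMSO. 45Ca2+ uptake run 10 min at 20°C in Tris-HBSS (pH 7.5) with ascorbate, 10 µM Ca2+ and 0.8 mM Mg2+. Cells were washed, lysed in RIPA and counted by scintillation.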

Test [4] shares this target. Kind of test: Agonist-enhancing activity in epsilon-epitope tagged TRPV1 receptor expressed in mouse NIH3T3 cells assessed as capsaicin-induced 45Ca2+ influx by microplate liquid scintillation counter. Format: functional, cell-based. The method, boiled down: as §1
The target in test [5] is Transient receptor potential cation channel subfamily V member 1 (Rattus norvegicus) (UniProt O35433). Kind of test: Agonist-enhancing activity at TRPV1 receptor in E15 rat primary dorsal root ganglion cells assessed as capsaicin-induced 45Ca2+ influx by microplate liquid scintillation counter relative to capsaicin alone. Format: functional, tissue-based. The method, boiled down:
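E15 rat DRG cultures grown 5–6 days at 35°C. Uptake with capsaicin ~0.5 µM, 10 min at 20°C, 0.5 µCi/well 45Ca2+ in Tris-HBSS pH 7.5. Compound up to 50 µM, 0.2% DMSO, from 25 mM stocks. Counts normalized to in-plate capsaicin-only wells (100%, 4 wells). Variable-slope sigmoid fit gave EC50, Hill slope and ΔEmax.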

T1 sequence (Q8NER1 whole entry): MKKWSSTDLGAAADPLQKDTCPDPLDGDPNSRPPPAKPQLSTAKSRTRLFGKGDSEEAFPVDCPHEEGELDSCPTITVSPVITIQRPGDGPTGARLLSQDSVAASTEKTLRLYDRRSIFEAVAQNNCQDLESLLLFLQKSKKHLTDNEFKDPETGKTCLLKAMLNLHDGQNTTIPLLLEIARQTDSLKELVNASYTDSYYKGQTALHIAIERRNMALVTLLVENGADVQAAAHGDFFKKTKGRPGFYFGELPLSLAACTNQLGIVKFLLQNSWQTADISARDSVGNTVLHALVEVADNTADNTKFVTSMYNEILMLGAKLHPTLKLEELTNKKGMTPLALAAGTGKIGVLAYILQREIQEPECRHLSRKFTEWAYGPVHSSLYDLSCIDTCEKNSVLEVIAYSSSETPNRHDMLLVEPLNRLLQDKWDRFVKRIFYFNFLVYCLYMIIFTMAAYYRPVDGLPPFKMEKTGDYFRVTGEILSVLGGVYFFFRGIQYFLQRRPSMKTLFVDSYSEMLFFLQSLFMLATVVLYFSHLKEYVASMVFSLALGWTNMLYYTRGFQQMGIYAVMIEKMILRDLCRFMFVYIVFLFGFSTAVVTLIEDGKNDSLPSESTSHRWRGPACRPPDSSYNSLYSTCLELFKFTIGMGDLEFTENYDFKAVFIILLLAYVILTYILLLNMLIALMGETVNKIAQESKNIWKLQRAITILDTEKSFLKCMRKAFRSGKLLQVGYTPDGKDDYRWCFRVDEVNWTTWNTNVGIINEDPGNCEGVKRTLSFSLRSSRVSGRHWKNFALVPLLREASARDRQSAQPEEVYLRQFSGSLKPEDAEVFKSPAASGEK

For `CCCC1C(C(=O)SCCc2ccccc2)=C(C)NC(c2ccccc2)=C1C(=O)OCC` (racemic), the outcome in test [1] and in test [3] was inactive. Besides, the Emax in test [2] amounted to 360%; in test [5], 231%. In addition, the EC50 in test [4] turned out to be 27.6 µM.

Consider `CCOC(=O)C1=C(c2ccc(F)cc2)NC(C)=C(C(=O)SCCc2ccccc2)C1CC` (racemic), for which the result in test [1] and in test [3] was inactive. In addition, the maximum response (Emax) in test [2] stood at 232%; in test [5], 148%. In test [4], the EC50 was 51.6 µM.

Turning to `CCOC(=O)C1=C(C)NC(c2cccc(Cl)c2)=C(C(=O)OCC)C1CC` (racemic), the result in test [1] and in test [3] was inactive. In addition, the Emax was 347% in test [2] and 259% in test [5]. Moreover, the concentration for a half-maximal effect (EC50) in test [4] is 17.1 µM.

On to `CCOC(=O)C1=C(c2ccc(F)cc2)NC(C)=C(C(=O)SCC)C1CC` (racemic), for which the result in test [1] and in test [3] was inactive. The Emax in test [2] was found to be 409%. Moreover, the EC50 in test [4] is 28.4 µM.

On to `CCCC1C(C(=O)SCC)=C(C)NC(c2cccc(Cl)c2)=C1C(=O)OCC` (racemic), for which the outcome in test [1] and in test [3] was inactive. In addition, in test [2], the Emax came to 177%.

With `CCOC(=O)C1=C(C2CCCCC2)NC(C)=C(C(=O)SCC)C1CC` (racemic), the result in test [1] and in test [3] was inactive. The Emax in test [2] amounted to 87%.

Consider `CCOC(=O)C1=C(c2ccc(C#N)cc2)NC(C)=C(C(=O)SCC)C1CC` (racemic), for which the result in test [1] and in test [3] was inactive. Besides, the maximal effect (Emax) in test [2] was determined as 129%.

Regarding `CCOC(=O)C1=C(c2ccc(F)cc2)NC(C)=C(C(=O)SCC)C1C1CC1` (racemic), the outcome in test [1] and in test [3] was inactive. Further, the Emax in test [2] was 175%.

As for `CCOC(=O)C1=C(c2ccc([N+](=O)[O-])cc2)NC(C)=C(C(=O)SCCc2ccccc2)C1CC` (racemic), the outcome in test [1] and in test [3] was inactive. Besides, the values for the Emax in test [2] and in test [5] were 101% and 117%, respectively.

Consider `CCOC(=O)C1=C(c2ccc([N+](=O)[O-])cc2)NC(C)=C(C(=O)SCc2ccccc2)C1CC` (racemic), for which the result in test [1] and in test [3] was inactive. In addition, the Emax in test [2] is 98%.

Consider `CCOC(=O)C1=C(c2ccc3ccccc3c2)NC(C)=C(C(=O)SCC)C1CC` (racemic), for which the outcome in test [1] and in test [3] was inactive. In addition, the Emax in test [2] was determined as 116%.

As for `CCOC(=O)C1=C(c2cccc(Cl)c2)NC(C)=C(C(=O)SCCc2ccccc2)C1CC` (racemic), the outcome in test [1] and in test [3] was inactive. Moreover, in test [2], the Emax came out at 194%.

Consider `CCOC(=O)C1=C(c2ccccc2F)NC(C)=C(C(=O)SC(C)C)C1CC` (racemic), for which the result in test [1] and in test [3] was inactive. Moreover, the Emax in test [2] was found to be 124%.

In the case of `CCOC(=O)C1=C(c2ccccc2F)NC(C)=C(C(=O)SCC)C1CC` (racemic), the result in test [1] and in test [3] was inactive. Besides, the Emax in test [2] came out at 198%.

As to `CCOC(=O)C1=C(c2ccccc2F)NC(C)=C(C(=O)SCCc2ccccc2)C1CC` (racemic), the outcome in test [1] and in test [3] was inactive. Besides, in test [2], the Emax amounted to 117%.

Take `CCOC(=O)C1=C(c2ccccc2F)NC(C)=C(C(=O)SCc2ccccc2)C1CC` (racemic): the outcome in test [1] and in test [3] was inactive. Moreover, the Emax in test [2] came out at 123%.

A word on the Emax: it is the size of the effect at its maximum, as opposed to the concentration needed. Broadly, the EC50 is the concentration that produces a half-maximal response.
